From ChEMBL document CHEMBL4480370, “Synthesis and preliminary evaluation of the anti-cancer activity on A549 lung cancer cells of a series of unsaturated disulfides” (2019) come the findings set out here.

Calls of active or inactive are those of the source. The rule behind the calls is not given here.

The subject of test [1] is A549. Briefly: Cytotoxicity against human A549 cells assessed as reduction in cell viability at 50 uM after 48 hrs by CellTiter-Glo luminescent assay relative to control. The class given is functional. Put shortly: (§1)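 A549 cells kept in RPMI 1640 with 10% fetal bovine serum and 100 units per ml penicillin–streptomycin. Each molecule was applied at 50, 100, 250 and 500 μM, with viability read at 24 or 48 h by CellTiter-Glo luminescence. Values are expressed relative to untreated control (C), as the mean of three repeats with relative standard deviation.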
For orientation: In ATP-based viability assays light output follows the ATP content of the culture.

The test system of test [2] is A549. Put plainly: Cytotoxicity against human A549 cells assessed as reduction in cell viability after 24 hrs by CellTiter-Glo luminescent assay. It counts as functional, cell-based. Put shortly:
as §1

The test system of test [3] is A549. Put plainly: Cytotoxicity against human A549 cells assessed as reduction in cell viability at 500 uM after 48 hrs by CellTiter-Glo luminescent assay relative to control. The class given is functional. The method, boiled down: as §1
In test [4] the test system is A549. Put plainly: Cytotoxicity against human A549 cells assessed as reduction in cell viability at 50 to 500 uM by CellTiter-Glo luminescent assay. As to conditions: TDE = time-dependent effect. It counts as functional, cell-based. Put shortly:
as §1

Test [5] deals with A549. Put plainly: Cytotoxicity against human A549 cells assessed as reduction in cell viability at 100 to 250 uM after 48 hrs by CellTiter-Glo luminescent assay. It counts as functional, cell-based. Put shortly:
as §1

The subject of test [6] is A549. Briefly: Cytotoxicity against human A549 cells assessed as reduction in cell viability at 500 uM after 24 hrs by CellTiter-Glo luminescent assay. It counts as functional, cell-based. Put shortly:
as §1

Test [7] deals with A549. Put plainly: Cytotoxicity against human A549 cells assessed as reduction in cell viability after 48 hrs by CellTiter-Glo luminescent assay. It counts as functional, cell-based. Put shortly: as §1
Test [8] concerns A549. Briefly: Cytotoxicity against human A549 cells assessed as reduction in cell viability at 250 uM after 48 hrs by CellTiter-Glo luminescent assay. The class given is functional, cell-based. The method, boiled down:
as §1

In test [9] the test system is A549. Briefly: Cytotoxicity against human A549 cells assessed as reduction in cell viability at 50 to 500 uM after 24 hrs by CellTiter-Glo luminescent assay. It counts as functional, cell-based. The method, boiled down: as §1

In the case of `C=CCSSCC=C` [DIALLYLDISULFIDE], the Activity is 54% in the test with A549 [1], “Dose-dependent effect” with A549 [2], 65% in the test with A549 [3] and “Tde” in the test on A549 [4].

On to `C/C=C/CSSC/C=C/C`, for which the Activity is 70% in the test with A549 [1], “Dose-dependent effect” in the test on A549 [2], 84% in the test with A549 [3] and “Tde” in the test on A549 [4]. The result in the test on A549 [5] was Active.

For `CCC/C=C/CSSC/C=C/CCC`, the outcome with A549 [6] was Active.

For `C=CCCSSCCC=C`, the Activity result with A549 [7] is “Dose-dependent effect”; in the test on A549 [1], 68%; with A549 [2] it was “Dose-dependent effect”; in the test with A549 [3], 100%; with A549 [4], “Tde”. The result in the test with A549 [8] was Active.

Consider `CCCC=CCSSCC=CCCC` (mixture of isomers), for which the result in the test with A549 [6] was Active.

`C=CCCCCSSCCCCC=C`: the outcome with A549 [9] was inactive.
